The values below come from ChEMBL document CHEMBL1143837, “In vitro activities of various antimicrobials alone and in combination with tigecycline against carbapenem-intermediate or -resistant Acinetobacter baumannii” (2007).

In general, MIC50 refers to the lowest concentration that inhibits either 50% of growth or 50% of the strains tested, depending on the study. Read a low MIC50 as greater potency. By MIC90 is commonly meant an inhibitory concentration at the 90% level, which refers to growth in some studies and to a panel of isolates in others. Read a low MIC90 as higher susceptibility.

Converted amounts (≈) assume the structure as drawn. The source made the active and inactive calls. The rule behind the calls is not given here.

The test system of assay [1] is Acinetobacter baumannii. Kind of assay: Antimicrobial activity against carbapenem-intermediate or resistant Acinetobacter baumannii assessed as percent susceptible isolates. Type of assay: functional.
For assay [2], the system named is Acinetobacter baumannii. Kind of assay: Antimicrobial activity against carbapenem-intermediate or resistant Acinetobacter baumannii isolates by agar dilution method. Type of assay: functional. In short, it runs like this:
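Clinical isolates with imipenem or meropenem MIC ≥8 mg/liter were tested by agar dilution on Mueller-Hinton agar supplemented with 25 mg/liter calcium and 12.5 mg/liter magnesium. Inoculum was ~10⁴ CFU per spot from a 0.5 McFarland BHI suspension. Plates were incubated at 35°C for 18–24 h. Growth beyond a single colony or a slight haze counted as growth.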

In assay [3] the test system is Acinetobacter baumannii. Kind of assay: Antimicrobial activity against carbapenem-intermediate or resistant Acinetobacter baumannii isolates by broth microdilution method. Type of assay: functional. In short, it runs like this:
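Tigecycline MIC by broth microdilution in freshly prepared CAMHB (25 mg/liter calcium, 12.5 mg/liter magnesium). Approximately 5 × 10⁵ CFU/ml was added to serial drug dilutions and incubated in ambient air at 35°C for 18–24 h. Isolates had imipenem or meropenem MIC ≥8 mg/liter.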

For assay [4], the system named is Acinetobacter baumannii. Kind of assay: Bactericidal activity against carbapenem-resistant Acinetobacter baumannii AA557 by time kill curve analysis. The assay is classed as functional, organism-based. In a few lines: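 Time-kill on AA557: mid-log (4 h) inoculum at ~5 × 10⁵ CFU/ml in 10 ml fresh CAMHB with tigecycline at 0.5×, 1×, 2× or 4× MIC, or at the calculated average free steady-state serum level, plus growth control. Sampled at 0, 2, 4, 8, 24 and 48 h and plated in duplicate on sheep-blood TSA (35°C, 18–24 h). Detection limit 40 CFU/ml. Experiments run in duplicate.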

The subject of assay [5] is Acinetobacter baumannii. Kind of assay: Bactericidal activity against carbapenem-resistant Acinetobacter baumannii AA557 assessed as reduction in colony count at 2 mg/liter after 24 hrs by time kill curve analysis. The assay is classed as functional, organism-based.

Consider `NCC[C@H](O)C(=O)N[C@@H]1C[C@H](N)[C@@H](O[C@H]2O[C@H](CN)[C@@H](O)[C@H](O)[C@H]2O)[C@H](O)[C@H]1O[C@H]1O[C@H](CO)[C@@H](O)[C@H](N)[C@H]1O` [AMIKACIN], for which the Activity in assay [1] was 38%. For the same compound, in assay [2], the MIC50 was 32 µg/mL (≈ 54.6 µM) and the MIC90 is above 32 µg/mL.

For the compound `O=C(O)c1cn(C2CC2)c2cc(N3CCNCC3)c(F)cc2c1=O` [CIPROFLOXACIN], the Activity in assay [1] was 0%.

Consider `C[C@H]1c2cccc(O)c2C(=O)C2=C(O)[C@]3(O)C(=O)C(C(N)=O)=C(O)[C@@H](N(C)C)[C@@H]3[C@@H](O)[C@@H]21.O` [DOXYCYCLINE], for which the Activity in assay [1] was found to be 56%. For the same compound, in assay [2], the MIC50 is 2 µg/mL and the MIC90 was above 32 µg/mL.

Turning to `C[C@@H](O)[C@H]1C(=O)N2C(C(=O)O)=C(SCCNC=N)C[C@H]12` [IMIPENEM ANHYDROUS], the Activity in assay [1] is 20%. For the same compound, in assay [2], the MIC50 came out at 4 µg/mL (≈ 13.4 µM) and the MIC90 came out at 64 µg/mL (≈ 214 µM).

Take `C[C@@H](O)[C@H]1C(=O)N2C(C(=O)O)=C(S[C@@H]3CN[C@H](C(=O)N(C)C)C3)[C@H](C)[C@H]12` [MEROPENEM]: the Activity in assay [1] is 4%. In assay [2], the MIC50 was found to be 16 µg/mL (≈ 41.7 µM) and the MIC90 is above 128 µg/mL.

Consider `CN(C)c1ccc(O)c2c1C[C@H]1C[C@H]3[C@H](N(C)C)C(O)=C(C(N)=O)C(=O)[C@@]3(O)C(O)=C1C2=O` [MINOCYCLINE], for which the Activity in assay [1] is 83%. In addition, in assay [2], the MIC50 is 0.5 µg/mL (≈ 1.09 µM) and the MIC90 came to 8 µg/mL (≈ 17.5 µM).

For `CO[C@H]1/C=C/O[C@@]2(C)Oc3c(C)c(O)c4c(O)c(c(/C=N/N5CCN(C)CC5)c(O)c4c3C2=O)NC(=O)/C(C)=C\C=C\[C@H](C)[C@H](O)[C@@H](C)[C@@H](O)[C@@H](C)[C@H](OC(C)=O)[C@@H]1C` [RIFAMPIN], in assay [1], the result was inactive. In assay [2], the MIC50 was found to be 4 µg/mL (≈ 4.86 µM) and the MIC90 was found to be 8 µg/mL (≈ 9.72 µM).

Consider `CN(C)c1cc(NC(=O)CNC(C)(C)C)c(O)c2c1C[C@H]1C[C@H]3[C@H](N(C)C)C(O)=C(C(N)=O)C(=O)[C@@]3(O)C(O)=C1C2=O` [TIGECYCLINE], for which, in assay [3], the MIC50 stood at 1 µg/mL (≈ 1.71 µM) and the MIC90 was 2 µg/mL (≈ 3.41 µM). For the same compound, the Activity in assay [1] is 95%. For the same compound, the result in assay [4] was Active.

Take POLYMYXIN B: in assay [1], the Activity was found to be 100%. Besides, the log10CFU/ml in assay [5] was 1.6. In assay [2], this compound showed an MIC50 of 1 µg/mL and an MIC90 of 1 µg/mL.
